Screening data (PubChem)
A selection: hits, their analogues and other compounds. The true share with any hit is near 3.8%.
DENV2 CPE rescue: protects cells from dengue virus 2 cytopathic effect. DENV2-infected cells, cytopathic effect rescue, plate reader. CPE inhibition, % at 9.99 µM. 1.7% of 350,000 active. AID 651640; in the data active = CPE inhibition above about 20%, passing the limit was not always enough; inconclusive = no clear call, values can overlap the other calls; tested in BHK-21 cells;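 note: 0% = median of neutral control wells and 100% = median of positive control wells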
FN deposit inh: fibronectin deposition inhibition; AID 743247; inhibition, % at 12.6 µM; AH1F fibroblasts, Alexa488-fibronectin deposition fluorescence, overnight; 0.086% of 350,000 active;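 active = mean inhibition across replicates of 30% or more, regardless of how many single replicates reach that level; inconclusive = mean under 30% yet at least half of replicates reach 30%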;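 note: positive control wells lacked labelled fibronectin entirely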
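Assay system: AH1F fibroblast monolayer, labelled fibronectin deposition. Amount: 10000 cells per well. Also added: labelled fibronectin 24 nM. Compound: single-point pinned compound. Incubation: cell attachment 1 h, compound and FN exposure overnight. Detection: fluorescence after three HBSS washes, excitation 485 nm, emission 525 nm. Read-out: inhibition of fibronectin deposition signal.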
ARNT-TACC3 inh: ARNT/TACC3 interaction disruption; AlphaScreen His-ARNT PAS-B/GST-TACC3 binding, luminescence; TACC3 fragment carries E629A point mutation; 0.66% of 390,000 active; Q9Y6A5; AID 623870; inhibition, % at 9.99 µM;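 active = mean inhibition of replicates at least 50% and at least half of replicates each reaching 50%; inconclusive = half or more replicates reach 50% but mean below 50%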;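 note: 0% = complete ARNT plus TACC3 wells and 100% = ARNT alone without TACC3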
SIRT5 inh: blocks human SIRT5 desuccinylation of peptide. Purified SirT5, succinyl-peptide AMC, trypsin-coupled fluorescence. 1.1% of 330,000 active. Q9NXA8. AID 652115. inhibition, % at 15 µM; in the data active = inhibition above about 15%; inconclusive = no clear call, values can overlap the other calls
Target sequence (Q9NXA8 whole entry, looked up): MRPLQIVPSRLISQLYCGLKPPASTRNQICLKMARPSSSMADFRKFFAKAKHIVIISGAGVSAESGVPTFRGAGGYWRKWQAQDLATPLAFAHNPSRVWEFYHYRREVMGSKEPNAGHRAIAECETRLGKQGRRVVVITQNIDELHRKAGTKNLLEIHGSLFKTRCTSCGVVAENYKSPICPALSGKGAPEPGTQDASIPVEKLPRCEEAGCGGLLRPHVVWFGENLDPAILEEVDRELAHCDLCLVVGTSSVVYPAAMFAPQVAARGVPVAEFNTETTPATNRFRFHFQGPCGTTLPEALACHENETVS
XiGFP reactiv: reactivates the inactive X chromosome in mouse fibroblasts; XiGFP mouse fibroblasts, % GFP-positive cells imaging, 3 d; cells co-treated with 5-aza-dC sensitizer; scaled so ellipticine positive control = 100%; activation, % at 7.58 µM; 0.055% of 360,000 active;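 active = mean normalized replicate activation at least 10% and every replicate at or above 10%; inconclusive = only one of the two criteria met; inactive = mean below 10% and not all replicates reach 10%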;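 note: 0% = median of on-plate neutral control wells and 100% = ellipticine 6 µM median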
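Material: SV40-immortalized XiGFP fibroblast cells, line 68-5-11 | Buffer or medium: DMEM containing 5-aza-dC | Dosing: One concentration, pinned | Times: 3 d treatment, 15 min room-temperature fixation | Controls: Ellipticine 6 µM positive control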
FGF22 binding: FGF22 (human) thermal shift binding; AID 651658; activity (Tm shift, normalised), % at 9.99 µM; 1.5% of 340,000 active; Q9HCT0; recombinant FGF22 thermal shift, SYPRO orange fluorescence; percent of sucrose octasulfate shift, DMSO zero;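 active = mean Tm shift, scaled 0 neutral to 100 positive control, at about 1.3% or above, every replicate too, limit read from the data; inconclusive = no clear call, values can overlap the other calls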
Target sequence (Q9HCT0 whole entry, looked up): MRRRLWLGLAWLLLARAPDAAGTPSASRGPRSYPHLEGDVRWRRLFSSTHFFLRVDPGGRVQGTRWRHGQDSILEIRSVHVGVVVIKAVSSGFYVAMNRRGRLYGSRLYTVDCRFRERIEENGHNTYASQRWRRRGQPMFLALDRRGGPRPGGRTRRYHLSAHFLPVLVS
Numbers without * were called inactive; u = inconclusive; x = not tested or not shown.

SMILES	DENV2 CPE rescue	FN deposit inh	ARNT-TACC3 inh	SIRT5 inh	XiGFP reactiv	FGF22 binding
CC(C)NC(=O)Nc1ccc2c(c1)CC(=O)N(C)C[C@H](C)[C@@H](CN(C)S(C)(=O)=O)O2	x	3.1	x	x	0.0	x
Cc1noc(C)c1S(=O)(=O)N(C)C[C@H]1Oc2c(NC(=O)c3cnccn3)cccc2C(=O)N([C@@H](C)CO)C[C@H]1C	0.8	-11.2	-19.9	0.8	-0.5	-0.3
Cc1ncc([N+](=O)[O-])n1Cc1ccccc1	50.5*	-0.5	0.6	-1.7	0.2	0.0
O=C(NC(=S)NNC(=O)c1ccccc1O)c1cccc([N+](=O)[O-])c1	5.8	10.5	77.3*	3.1	0.0	0.4
CNC[C@@H]1OCCCC[C@H](C)Oc2ccc(NC(=O)Nc3ccc(C(F)(F)F)cc3)cc2C(=O)N([C@@H](C)CO)C[C@H]1C	x	x	x	x	-0.9	x
CNC[C@H]1OCCCC[C@@H](C)Oc2ccc(NS(=O)(=O)c3ccc(C)cc3)cc2C(=O)N([C@H](C)CO)C[C@@H]1C	29.6*	-6.8	2.2	-1.3	0.0	-0.1
Cc1cc(C(=O)Nc2cccc3c2O[C@H](CN(C)S(=O)(=O)c2cccs2)[C@@H](C)CN([C@H](C)CO)C3=O)n(C)n1	5.2	-1.9	-27.2	-0.3	-1.0	-0.5
Cc1ccc(S(=O)(=O)Nc2ccc3c(c2)C(=O)N([C@@H](C)CO)C[C@@H](C)[C@H](CN(C)C)OCCCC[C@H](C)O3)cc1	-2.7	-18.4	0.8	5.8	0.0	-0.3
CCC(=O)NC[C@@H]1[C@H](c2ccc(C3=CCCC3)cc2)[C@H](CO)N1C(C)=O	-1.6	x	5.2	4.2	0.0	0.1
COc1ccc(/C=C/C(=O)O)cc1S(=O)(=O)N1CCc2ccccc2C1	0.6	-4.6	-1.7	6.0	0.0	0.6
CN(C)C(=O)C[C@@H]1CC[C@H]2[C@@H](COc3ccc(NC(=O)C4CCCC4)cc3C(=O)N2C)O1	3.3	-6.0	x	0.8	0.0	x
Cc1noc(C)c1S(=O)(=O)Nc1ccc2c(c1)CC(=O)N([C@H](C)CO)C[C@@H](C)[C@@H](CN(C)C(=O)NC(C)C)O2	45.7*	-10.9	-1.0	2.8	-0.4	0.1
O=C(C[C@@H]1C[C@@H]2c3cc(NC(=O)NC4CCCC4)ccc3O[C@@H]2[C@H](CO)O1)NCc1ccc(Cl)cc1	x	-28.3	x	x	0.2	x
Cc1nn(CC2CC2)c(=O)n1-c1ccc(Oc2ccccc2)cc1	u	-5.8	-4.9	-4.9	0.0	43.2*
O=C(Cc1ccccc1)Nc1cccc([N+](=O)[O-])c1	3.9	3.5	0.2	-8.8	0.0	-0.3
C[C@H](CO)N1C[C@H](C)[C@H](CN(C)C(=O)NC2CCCCC2)Oc2ccc(NC(=O)Cn3cnnn3)cc2C1=O	99.0*	-7.2	-5.3	10.4	0.3	0.8
Cc1cccc(N2CCN(C(=O)c3ccc4nccnc4c3)CC2C)c1 (configuration not stated)	-6.5	8.9	1.2	x	0.3	43.0*
C=CCN1C(=O)C2(NC(=O)c3ccccc3N2)c2ccccc21 (configuration not stated)	-1.5	9.5	2.3	-4.8	0.0	43.0*
CC(C)CC#Cc1cnc2c(c1)C(=O)N([C@@H](C)CO)C[C@H](C)[C@H](CN(C)C(=O)c1ccc3c(c1)OCO3)O2	-13.3	x	-0.3	2.6	-0.7	-0.3
Cc1ccc(Nc2nc(-c3c(C)nc4ncccn34)cs2)cc1	x	x	27.0	x	x	x
O=C1Nc2ccc3c(c2C1=Cc1cc2c(cc1Br)OCO2)OCO3	-4.9	0.6	-0.6	-2.2	0.0	-0.1
COCCNC(=O)C[C@H]1C[C@@H]2c3cc(NC(=O)Nc4ccc(OC)cc4)ccc3O[C@@H]2[C@@H](CO)O1	1.9	-2.1	3.9	0.3	0.0	-0.2
O=C(Nc1ccc2c(c1)[C@@H]1C[C@@H](CC(=O)N3CCOCC3)O[C@@H](CO)[C@@H]1O2)NC1CCCCC1	23.1*	-5.5	-1.2	0.3	0.0	0.1
CC(C)(C)c1ccc(OCC(=O)N/N=C/C2CC=CCC2)cc1 (configuration not stated)	3.0	-16.4	24.7*	0.9	0.0	-0.1
O=c1cc(-c2ccccc2[N+](=O)[O-])oc2ccccc12	-1.7	x	-3.2	-0.7	0.3	43.1*
SMILES	DENV2 CPE rescue	FN deposit inh	ARNT-TACC3 inh	SIRT5 inh	XiGFP reactiv	FGF22 binding
Cc1nc(SCc2cccc(C(=O)O)c2)nc2c1CCCC2	u	-3.4	-6.0	52.1*	0.0	43.0*
CO[C@H](CN(C)CC1CCOCC1)[C@@H](C)CN(C(=O)Nc1ccc(F)cc1)[C@@H](C)CO	10.0	1.5	-5.8	0.8	0.2	0.6
COC(=O)c1ccc(=O)c2nc3/c(=C/O)c(O)cc(=O)c3[nH]c12	42.4*	x	59.4*	20.1*	x	-0.1
CN1N=C(C(F)(F)F)CC1=O	3.0	1.8	-0.4	-0.3	0.0	43.6*
CC(C)C#Cc1ccc([C@H]2[C@H](C#N)N(C(=O)C3CCC3)[C@H]2CO)cc1	57.1*	-3.7	15.0	3.4	0.0	0.2
Cc1ccccc1CN1N=C(/C=C/c2ccccc2)CCC1=O	-2.4	-2.8	8.3	5.1	0.0	44.5*
C/C=C/c1ccc2c(c1)O[C@@H](CN(C)CC1CCCCC1)[C@@H](C)CN([C@@H](C)CO)S2(=O)=O	-4.2	7.1	10.6	1.9	-0.2	-0.4
Cc1noc(C)c1CSCC(=O)Nc1ccccc1N1CCCC1	8.8	2.2	1.5	16.4*	0.0	-0.3
Cc1noc(C)c1S(=O)(=O)Nc1ccc2c(c1)C(=O)N([C@@H](C)CO)C[C@@H](C)[C@H](CN(C)Cc1ccccc1)OCCCC[C@H](C)O2	0.6	-4.6	10.7	0.4	0.1	0.0
CNC[C@@H]1Oc2ccc(NS(=O)(=O)c3c(C)noc3C)cc2C(=O)N([C@H](C)CO)C[C@@H]1C	8.6	-6.1	-1.4	-1.0	-1.4	0.0
C[C@@H]1CN([C@@H](C)CO)C(=O)CCCn2nncc2CO[C@@H]1CN(C)Cc1ccc2c(c1)OCO2	-2.1	-1.1	-7.2	-2.8	-0.1	0.1
C[C@H]1CN([C@@H](C)CO)C(=O)c2cccc(NC(=O)c3cnccn3)c2O[C@H]1CN(C)S(=O)(=O)c1ccccc1	x	x	x	x	0.0	x
NNc1ccccc1C(F)(F)F	-3.3	2.0	2.0	0.0	0.1	43.3*
Nc1nc(SCc2ccc(Br)cc2)[nH]c(=O)c1-c1ccccc1	-9.7	x	-1.2	-4.5	0.0	43.1*
COCc1cc(C)nc(OCC(=O)N/N=C/c2ccc(OC)c(O)c2)c1C#N	11.1	-0.6	x	-0.6	0.1	44.2*
